Experiments:
Type in all cases: functional
[1] = tested on: SR; experiment: Growth inhibition of human SR cells assessed as growth percentage at 10 uM incubated for 48 hrs by sulforhodamine B assay relative to control; conditions: read-out: Activity
In short: (§1)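 NCI-60 single-dose screen. Cells were grown in RPMI 1640 with 5% FBS and 2 mM L-glutamine and plated at 5,000–40,000 cells/well. After an overnight preincubation at 37 °C in 5% CO2, compound was added at a final 10 µM from a DMSO stock, with DMSO/PBS controls. After 48 h, cells were TCA-fixed and stained with 0.4% SRB, and absorbance was read at 515 nm. Growth is given as a percentage of untreated control.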

[2] = tested on: EKVX; experiment: Growth inhibition of human EKVX cells assessed as growth percentage at 10 uM incubated for 48 hrs by sulforhodamine B assay relative to control; conditions: read-out: Activity
In short: (§2)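 NCI-60 one-dose screen: cells in RPMI 1640 with 5% FBS and 2 mM L-glutamine, plated at 5,000–40,000 cells/well and preincubated 24 h at 37 °C, 5% CO2. Compound is added from a DMSO stock to a final 10 µM and incubated 48 h. Cells are TCA-fixed and stained with sulforhodamine B, read at 515 nm. Output is % growth versus untreated control, with a time-zero plate.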

[3] = tested on: HOP-62; experiment: Growth inhibition of human HOP62 cells assessed as growth percentage at 10 uM incubated for 48 hrs by sulforhodamine B assay relative to control; conditions: HOP-62, 48 h, read-out: Activity
In short: (§3)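 NCI-60 one-dose screen. Cells in RPMI 1640 with 5% FBS and 2 mM L-glutamine, seeded at 5,000–40,000 cells/well according to doubling time, and preincubated overnight at 37 °C, 5% CO2. A time-zero plate was TCA-fixed at drug addition. Compound from DMSO stock, final 10 µM, 48 h; DMSO vehicle controls. Fixation with TCA, 10% final (16% for suspension cells). SRB stain, Tris solubilization, A515. Result given as % growth versus untreated cells.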

[4] = tested on: HOP-92; experiment: Growth inhibition of human HOP92 cells assessed as growth percentage at 10 uM incubated for 48 hrs by sulforhodamine B assay relative to control; conditions: HOP-92, 48 h, read-out: Activity; in short: as §3
[5] = tested on: NCI-H23; experiment: Growth inhibition of human NCI-H23 cells assessed as growth percentage at 10 uM incubated for 48 hrs by sulforhodamine B assay relative to control; conditions: NCI-H23, 48 h, read-out: Activity; in short: as §3
[6] = tested on: NCI-H322M; experiment: Growth inhibition of human NCI-H322M cells assessed as growth percentage at 10 uM incubated for 48 hrs by sulforhodamine B assay relative to control; conditions: read-out: Activity; in short: as §3
[7] = tested on: NCI-H460; experiment: Growth inhibition of human NCI-H460 cells assessed as growth percentage at 10 uM incubated for 48 hrs by sulforhodamine B assay relative to control; conditions: NCI-H460, 48 h, read-out: Activity; in short: as §3
[8] = tested on: NCI-H522; experiment: Growth inhibition of human NCI-H522 cells assessed as growth percentage at 10 uM incubated for 48 hrs by sulforhodamine B assay relative to control; conditions: NCI-H522, 48 h, read-out: Activity; in short: as §3
[9] = tested on: HCC 2998; experiment: Growth inhibition of human HCC2998 cells assessed as growth percentage at 10 uM incubated for 48 hrs by sulforhodamine B assay relative to control; conditions: HCC 2998, 48 h, read-out: Activity; in short: as §2
[10] = tested on: KM12; experiment: Growth inhibition of human KM12 cells assessed as growth percentage at 10 uM incubated for 48 hrs by sulforhodamine B assay relative to control; conditions: KM12, 48 h, read-out: Activity; in short: as §3
[11] = tested on: SF-268; experiment: Growth inhibition of human SF268 cells assessed as growth percentage at 10 uM incubated for 48 hrs by sulforhodamine B assay relative to control; conditions: SF-268, 48 h, read-out: Activity; in short: as §1
[12] = tested on: SF-295; experiment: Growth inhibition of human SF295 cells assessed as growth percentage at 10 uM incubated for 48 hrs by sulforhodamine B assay relative to control; conditions: SF-295, 48 h, read-out: Activity; in short: as §1
[13] = tested on: SNB-19; experiment: Growth inhibition of human SNB19 cells assessed as growth percentage at 10 uM incubated for 48 hrs by sulforhodamine B assay relative to control; conditions: SNB-19, 48 h, read-out: Activity; in short: as §1
[14] = tested on: Malme-3M; experiment: Growth inhibition of human MALME-3M cells assessed as growth percentage at 10 uM incubated for 48 hrs by sulforhodamine B assay relative to control; conditions: read-out: Activity; in short: as §3
[15] = tested on: SK-MEL-2; experiment: Growth inhibition of human SK-MEL-2 cells assessed as growth percentage at 10 uM incubated for 48 hrs by sulforhodamine B assay relative to control; conditions: SK-MEL-2, 48 h, read-out: Activity; in short: as §1
[16] = tested on: SK-MEL-28; experiment: Growth inhibition of human SK-MEL-28 cells assessed as growth percentage at 10 uM incubated for 48 hrs by sulforhodamine B assay relative to control; conditions: SK-MEL-28, 48 h, read-out: Activity; in short: as §1
[17] = tested on: UACC-257; experiment: Growth inhibition of human UACC257 cells assessed as growth percentage at 10 uM incubated for 48 hrs by sulforhodamine B assay relative to control; conditions: UACC-257, 48 h, read-out: Activity; in short: as §1
[18] = tested on: OVCAR-3; experiment: Growth inhibition of human OVCAR3 cells assessed as growth percentage at 10 uM incubated for 48 hrs by sulforhodamine B assay relative to control; conditions: OVCAR-3, 48 h, read-out: Activity; in short: as §3
[19] = tested on: OVCAR-4; experiment: Growth inhibition of human OVCAR4 cells assessed as growth percentage at 10 uM incubated for 48 hrs by sulforhodamine B assay relative to control; conditions: OVCAR-4, 48 h, read-out: Activity; in short: as §3
[20] = tested on: OVCAR-5; experiment: Growth inhibition of human OVCAR5 cells assessed as growth percentage at 10 uM incubated for 48 hrs by sulforhodamine B assay relative to control; conditions: OVCAR-5, 48 h, read-out: Activity; in short: as §1
[21] = tested on: OVCAR-8; experiment: Growth inhibition of human OVCAR8 cells assessed as growth percentage at 10 uM incubated for 48 hrs by sulforhodamine B assay relative to control; conditions: OVCAR-8, 48 h, read-out: Activity; in short: as §1
[22] = tested on: NCI/ADR-RES; experiment: Growth inhibition of human NCI/ADR-RES cells assessed as growth percentage at 10 uM incubated for 48 hrs by sulforhodamine B assay relative to control; conditions: read-out: Activity; in short: as §3
[23] = tested on: 786-0; experiment: Growth inhibition of human 786-0 cells assessed as growth percentage at 10 uM incubated for 48 hrs by sulforhodamine B assay relative to control; conditions: 786-0, 48 h, read-out: Activity; in short: as §2
[24] = tested on: A498; experiment: Growth inhibition of human A498 cells assessed as growth percentage at 10 uM incubated for 48 hrs by sulforhodamine B assay relative to control; conditions: A498, 48 h, read-out: Activity; in short: as §2
[25] = tested on: ACHN; experiment: Growth inhibition of human ACHN cells assessed as growth percentage at 10 uM incubated for 48 hrs by sulforhodamine B assay relative to control; conditions: read-out: Activity; in short: as §2
[26] = tested on: MDA-MB-231; experiment: Growth inhibition of human MDA-MB-231 cells assessed as growth percentage at 10 uM incubated for 48 hrs by sulforhodamine B assay relative to control; conditions: MDA-MB-231, 48 h, read-out: Activity; in short: as §3
[27] = tested on: T47D; experiment: Growth inhibition of human T47D cells assessed as growth percentage at 10 uM incubated for 48 hrs by sulforhodamine B assay relative to control; conditions: read-out: Activity; in short: as §1

Row | SMILES | growth at 10 µM [1] [%] | growth at 10 µM [2] [%] | growth at 10 µM [3] [%] | growth at 10 µM [4] [%] | growth at 10 µM [5] [%] | growth at 10 µM [6] [%] | growth at 10 µM [7] [%] | growth at 10 µM [8] [%] | growth at 10 µM [9] [%] | growth at 10 µM [10] [%] | growth at 10 µM [11] [%] | growth at 10 µM [12] [%] | growth at 10 µM [13] [%] | growth at 10 µM [14] [%] | growth at 10 µM [15] [%] | growth at 10 µM [16] [%] | growth at 10 µM [17] [%] | growth at 10 µM [18] [%] | growth at 10 µM [19] [%] | growth at 10 µM [20] [%] | also measured
1 | O=C1C2=C(NC(=S)NC2c2ccc3c(c2)OCO3)c2ccccc21 (racemic) | 107 | 102 | 104 | 95 | 98.5 | 106 | 111 | 91.5 | 106 | 109 | 91.8 | 102 | 100 | 106 | 105 | 123 | 102 | 113 | 102 | 106 | growth at 10 µM [21]: 102%; growth at 10 µM [22]: 103%; growth at 10 µM [23]: 108%; growth at 10 µM [24]: 109%; growth at 10 µM [25]: 106%; growth at 10 µM [26]: 104%; growth at 10 µM [27]: 99%
2 | CC(=O)N1C(=S)NC(C)=C(C(=O)OC(C)C)C1c1ccc2c(c1)OCO2 (racemic) | 89.6 | 99.7 | 88.5 | 78.1 | 100 | 99.5 | 110 | 78 | 110 | 99.7 | 100 | 99.4 | 98.1 | 98.4 | 110 | 111 | 104 | 109 | 100 | 107 | growth at 10 µM [21]: 96.4%; growth at 10 µM [22]: 103%; growth at 10 µM [23]: 102%; growth at 10 µM [24]: 114%; growth at 10 µM [25]: 106%; growth at 10 µM [26]: 88.9%; growth at 10 µM [27]: 70.4%
